Experimental data from different studies.
Target: Tyrosine-protein kinase Lyn (LYN, Homo sapiens, UniProt P07948)

CN(C)C(=O)Cn1cc(-c2nc(C3(c4ccc(-c5cnc(N)nc5)cc4)CC3)no2)cn1  remaining binding (cell-free assay; competition with immobilised ligand; 1 µM): 79%
Cc1cnc(NC2CCOCC2)nc1-n1cnc(C(=O)NC(CN)c2cc(F)cc(Cl)c2)c1 (centres unmarked)  remaining activity (enzyme activity; inhibitor; radiometric; 1 µM): 84%
CNCc1ccccc1-c1csc([C@H](C)Nc2nc(C)nc3cc(OC)c(OC)cc23)c1  remaining binding (cell-free assay; competition with immobilised ligand; 1 µM): 100%
O=c1c2ccccc2[nH]c(=S)n1CCN1CCC(=C(c2ccc(F)cc2)c2ccc(F)cc2)CC1  remaining activity (enzyme activity; inhibitor; 0.5 µM): 108%
CN(C)c1ncnc(-c2ccc3nc(Nc4cc(CN5CCN(C(=O)CC(F)(F)F)CC5)ccn4)[nH]c3c2)c1Cl  remaining binding (cell-free assay; competition with immobilised ligand; 1 µM): 94%
Cn1c2c(Cl)c(Cl)ccc2c2cc(N)[nH]c(=O)c21  ΔTm (thermal stability; DSF; 10 µM): 0.3 °C
N#CCCc1ccc2c(c1)-c1[nH]c3ccc([N+](=O)[O-])cc3c1CC(=O)N2  remaining signal (cell-free assay; 0.5 µM): 23%
Cn1c2c(c3ccc(Cl)c(Cl)c31)C(C#N)C1(CCCC1)NC2=O (centres unmarked)  ΔTm (thermal stability; DSF; 10 µM): 0 °C
CNc1cccc2cc(C(=O)Nc3ccc(C(=O)O)cc3)c(=O)[nH]c12  inhibition (enzyme activity; inhibitor; 10 µM): -4.6%
CS(=O)(=O)c1cc(C2(NC(=O)c3cncc4c3cnn4-c3ccc(F)cc3)CC2)ccn1  remaining binding (cell-free assay; competition with immobilised ligand; 1 µM): 100%
Clc1ccc(Nc2nnc(Cc3ccncc3)c3ccccc23)cc1  remaining signal (cell-free assay; 0.5 µM): 91.8%
Cn1c2c(Cl)c(Cl)ccc2c2cn[nH]c(=O)c21  ΔTm (thermal stability; DSF; 10 µM): -0.1 °C
N#CC1(c2ccccn2)CCN(Cc2cc(C(=O)N3CCCC3)c(=O)n3ccccc23)CC1  remaining binding (cell-free assay; competition with immobilised ligand; 1 µM): 99%
Cc1ccc(NC(=O)c2ccc(CN3CCN(C)CC3)cc2)cc1Nc1nccc(-c2cccnc2)n1  activity vs control (enzyme activity; inhibitor; 0.5 µM): 59.6%
Cc1cc(NC(=O)c2cccc3cc(-c4cccc5[nH]nc(N)c45)ccc23)ccc1F  activity vs control (enzyme activity; inhibitor; 0.1 µM): 88%
Cn1c2c(c3ccc(Cl)c(Cl)c31)C(C#N)C1(CCOCC1)NC2=O (centres unmarked)  ΔTm (thermal stability; DSF; 10 µM): -0.2 °C
CCN(CC)CCNC(=O)c1c(C)[nH]c(/C=C2\C(=O)Nc3ccc(Cl)cc32)c1C  remaining activity (enzyme activity; inhibitor; 0.5 µM): 6.34%
N#CC1c2c([nH]c3c(Cl)c(Cl)ccc23)C(=O)NC12CCCCC2 (racemic)  ΔTm (thermal stability; DSF; 10 µM): 0.2 °C
Cc1ccc(C(=O)Nc2ccc(CN3CCN(C)CC3)c(C(F)(F)F)c2)cc1C#Cc1cnc2cccnn12  remaining activity (enzyme activity; inhibitor; 23.5 nM): 0.65%
COc1cc(Cl)c(C(=O)N[C@@H](CN[C@H]2CC[C@@H](N)CC2)Cc2ccc(C#N)cc2)cc1-c1ccc(CN[C@H](C)c2ccc(C)cc2)o1  remaining activity (enzyme activity; inhibitor; 1 µM): 90%
O=c1cc(-c2cccc3c2Sc2ccccc2S3)oc(N2CCOCC2)c1  remaining activity (enzyme activity; inhibitor; 0.5 µM): 106%
CNCc1ccc(-c2cc(-c3nc(-c4ccc(S(=O)(=O)C(C)C)cc4)cnc3N)on2)cc1  inhibition (enzyme activity; inhibitor; 0.4 µM): 13%
Cc1sc(C(=O)NC2COC2)cc1-n1cc(NC(=O)Nc2c(F)cccc2Cl)cn1  remaining activity (enzyme activity; inhibitor; 10 µM): 106%
CN(C(=O)c1ccccc1)c1cc(N(C)c2ccc3c(c2)CCc2ccc(C(=O)NCCN4CCOCC4)cc2C3=O)ccc1F  remaining binding (cell-free assay; competition with immobilised ligand; 1 µM): 86%
Cc1ccc(-n2nc(C(C)(C)C)cc2NC(=O)Nc2ccc(OCCN3CCOCC3)c3ccccc23)cc1  inhibition (enzyme activity; inhibitor; 10 µM): 81%
CC(C)(C)c1nc2c(s1)c1nc(N)ncc1c1ccc(NS(=O)(=O)c3c(F)cccc3F)c(F)c12  remaining activity (enzyme activity; inhibitor; radiometric; 1 µM): 87%
C[C@H](NC(=O)c1cnc2n1[C@](C)(Cc1ccc(C#N)cc1)C(=O)N2c1cc(Cl)c(F)c(Cl)c1)C(=O)NC1(c2ccccn2)CC1  remaining binding (cell-free assay; competition with immobilised ligand; 1 µM): 100%
Cn1c2c(c3ccc(Cl)c(Cl)c31)C(C#N)C1(CCNCC1)NC2=O (racemic)  ΔTm (thermal stability; DSF; 10 µM): 0.2 °C
CCN(CC)CCNC(=O)c1c(C)[nH]c(/C=C2\C(=O)Nc3ccc(F)cc32)c1C  inhibition (enzyme activity; inhibitor; 10 µM): 98%
Cc1ccc(NC(=O)c2ccc(C)c(C(F)(F)F)c2)cc1C#Cc1nn(C2CCC(O)CC2)c2ncnc(N)c12 (centres unmarked)  remaining signal (cell-free assay; inhibitor; 10 µM): 0%
O=C1c2ccccc2-c2n[nH]c3cccc1c23  activity vs control (enzyme activity; inhibitor; 0.5 µM): 97%
O=C(N1CCS(=O)(=O)CC1)N1C[C@H](c2ccc(OC(F)(F)F)cc2)C[C@H](c2nc(C3CC3)no2)C1  remaining binding (cell-free assay; competition with immobilised ligand; 1 µM): 85%
CNC(=O)c1cc(Oc2ccc(NC(=O)Nc3ccc(Cl)c(C(F)(F)F)c3)cc2)ccn1  inhibition (enzyme activity; inhibitor; 10 µM): 96%
CC1(C)NC(=O)c2[nH]c3c(Cl)c(Cl)ccc3c2C1C#N (centres unmarked)  ΔTm (thermal stability; DSF; 10 µM): 0.2 °C
CC(C)(O)[C@H]1CC[C@H](Nc2ccc3ncc(-c4cccc(C(F)(F)F)c4)n3n2)CC1  remaining activity (enzyme activity; inhibitor; 1 µM): 41.9%
